Source: PubChem BioAssay
T cruzi repl – inhibitors of intracellular T. cruzi growth, primary screen, luminescence, NIH3T3 host cells; T. cruzi beta-gal in NIH3T3, 90 h; inhibition, % (concentration not given with the values); 300,000 compounds, 1.4% hits;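 active = mean inhibition across valid replicates above about 55%, limit read from the data; inconclusive = mean below that limit but half or more replicates reach it; inactive = mean below it, under half of replicates reach it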;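 note: signal also drops with host cell toxicity which is not excluded here; 0% = plate median of DMSO wells and 100% = zero luminescence signal; higher percent means less beta-gal luminescence so fewer parasites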
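System: mouse NIH/3T3 fibroblasts infected with β-gal-expressing T. cruzi Tulahuen C4 / Input: NIH/3T3 cells, 5,000 per well / Buffer or medium: Low-serum DMEM with 2% FBS / Probe or stimulus: 5000 reporter trypomastigotes per well / Schedule: ≥90 h infection period, 3 h prior cell attachment / Measured by: GalScreen luminescence, 60 min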
CSC inhib – cancer stem cell viability inhibitors, primary screen, luminescence. AID 2717, 2010. 300,000 compounds, 1.1% hits. inhibition, % at 7.5 µM. cancer stem cell-like cells viability; in the data active = inhibition above about 75%; inconclusive = no clear call, values can overlap the other calls; tested in HMLE shEcad cells
aSyn 5UTR inh – MLPCN primary screen, SNCA 5' untranslated region. 300,000 compounds, 0.82% hits. inhibition, % (tested at 7.5 µM). alpha-synuclein 5'UTR reporter, inhibitor activity; in the data active = inhibition above about 60%; inconclusive = no clear call, values can overlap the other calls;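 note: H4 neuroglioblastoma cells stably carrying SNCA 5'UTR luciferase fusion; 0% = DMSO wells and 100% = positive control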
SKKanGAS inh – S. pyogenes SKKanGAS growth inhibitors in kanamycin, primary screen, streptokinase expression inhibitor project, SKKanGAS strain, BacTiter-Glo luminescence; inhibition, % at 7.5 µM; 6 h; AID 1662, 2009; 300,000 compounds, 1.3% hits;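 active = mean replicate score, as percent of positive control median, at least 50; inconclusive = mean below 50 but one replicate at or above 50; inactive = mean and every replicate below 50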;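 note: strain carries kanamycin resistance gene driven by streptokinase promoter and grows in 40 µg/ml kanamycin; loss of luminescence reflects streptokinase promoter inhibition or plain growth inhibition; 0% = median of DMSO wells and 100% = positive control at its reference dose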
Mdm2 MdmX PPI – inhibitors of human Mdm2-MdmX association, primary screen, cell-based, luminescence, split luciferase, SaOS-2, uHTS | Protein Mdm4 (Homo sapiens) + E3 ubiquitin-protein ligase Mdm2 (Homo sapiens), … | 330,000 compounds, 3% hits | AID 485346, 2010 | SaOS-2 split-luciferase Mdm2/MdmX complementation | inhibition, % at 8 µM;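 active = inhibition of at least 50% at 8 µM in the primary screen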
Target sequence (O15151 whole entry, looked up): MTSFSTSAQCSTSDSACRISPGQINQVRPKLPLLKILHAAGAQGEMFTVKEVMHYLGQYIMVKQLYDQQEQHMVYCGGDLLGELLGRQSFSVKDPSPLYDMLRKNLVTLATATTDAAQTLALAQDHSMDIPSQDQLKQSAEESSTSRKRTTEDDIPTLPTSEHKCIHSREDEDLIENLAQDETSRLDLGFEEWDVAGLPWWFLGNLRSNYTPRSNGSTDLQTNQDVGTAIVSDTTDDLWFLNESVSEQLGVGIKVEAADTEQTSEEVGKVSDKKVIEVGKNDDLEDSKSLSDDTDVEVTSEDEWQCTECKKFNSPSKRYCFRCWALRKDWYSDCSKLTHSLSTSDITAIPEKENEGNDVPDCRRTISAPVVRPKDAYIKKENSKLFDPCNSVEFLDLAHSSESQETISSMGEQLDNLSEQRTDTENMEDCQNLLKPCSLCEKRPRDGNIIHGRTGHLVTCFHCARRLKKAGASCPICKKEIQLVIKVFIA
Target sequence (Q00987 whole entry, looked up): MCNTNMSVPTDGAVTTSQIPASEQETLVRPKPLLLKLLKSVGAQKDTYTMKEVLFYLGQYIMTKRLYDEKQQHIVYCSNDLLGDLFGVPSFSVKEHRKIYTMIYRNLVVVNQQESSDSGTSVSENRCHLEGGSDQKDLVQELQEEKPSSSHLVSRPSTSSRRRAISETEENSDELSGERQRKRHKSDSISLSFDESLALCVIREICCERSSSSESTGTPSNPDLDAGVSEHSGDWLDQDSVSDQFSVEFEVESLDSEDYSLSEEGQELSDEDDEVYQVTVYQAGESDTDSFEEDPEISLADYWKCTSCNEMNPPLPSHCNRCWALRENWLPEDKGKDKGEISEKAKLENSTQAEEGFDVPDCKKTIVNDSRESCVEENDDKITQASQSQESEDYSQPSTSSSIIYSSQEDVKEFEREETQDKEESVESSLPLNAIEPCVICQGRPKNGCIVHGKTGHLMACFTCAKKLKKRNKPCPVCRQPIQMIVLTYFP
Numbers without * were called inactive; ? = inconclusive; . = no result given. An excerpt weighted towards active compounds, which were near 5.4% of everything screened.

SMILES	T cruzi repl	CSC inhib	aSyn 5UTR inh	SKKanGAS inh	Mdm2 MdmX PPI
O=C(N/C(=C/c1ccc(Cl)cc1)c1nc2ccccc2[nH]1)c1ccco1	-15	-8	-45	-4	-9
Cc1ccc(NP(=O)(c2ccc(N(C)C)cc2NC(=O)c2cccs2)N2CCOCC2)cc1Cl (configuration not stated)	61*	-6	-30	32	29
CN(C)S(=O)(=O)Oc1ccsc1C(=O)Nc1ccccc1Cl	18	33	49	4	2
CN(CCCNC(=O)CCc1cn(C)c2ccccc12)C1CCCCC1	15	6	-21	-3	25
CCN(CC)S(=O)(=O)c1ccc(C(=O)Nc2nnc(COC)o2)cc1	-11	-2	7	4	-3
COc1cccc2[nH]c3ccccc3c(=O)c12	8	-23	-26	-4	23
Cc1cccc(Cn2c(=O)oc3ccc(C)cc32)c1	-10	4	-5	16	15
Cc1ccc(Nc2nc(N)nc(CN3CCN(c4ccccc4)CC3)n2)cc1Cl	-20	-20	34	87*	11
COc1ccc(Nc2nc3c(c(=O)n(C)c(=O)n3C)n2CCO)cc1	1	-12	-3	1	16
O=c1c2c3c(sc2n(CCN2CCCC2)c(=O)n1Cc1ccco1)CCCCC3	57*	-17	6	-3	1
CCCCC[C@@H]1C=C(C(=O)O)[C@H](c2ccc(Cl)c(Cl)c2)N1S(=O)(=O)c1ccc(C)cc1	.	98*	.	.	-9
COc1cc(C(C)=O)ccc1OCC(=O)Nc1ccc(C)c(S(=O)(=O)N2CCCCCC2)c1	.	-2	.	.	39
O=[N+]([O-])c1cc(Oc2cccnc2)cc([N+](=O)[O-])c1	61*	.	13	-8	-22
COc1cccc2sc(=NC(=O)CS(=O)(=O)c3ccc(Cl)cc3)n(C)c12	60*	-8	-26	7	-3
CCCn1c(SCC(=O)N2CC(=O)Nc3ccccc32)n[nH]c1=O	.	-12	.	.	14
Cc1cccc(N(CC(=O)NCCc2ccccc2)C(=O)CCC(=O)Nc2ccccn2)c1C	8	.	-47	-2	17
COc1ccc(-c2sc3ccccc3c2/C=C/c2ccc(N)cc2)cc1	.	97*	.	.	-40
CCc1ccc([C@@H]2CC=C(C(=O)O)[C@H](c3ccc(C)cc3)N2S(=O)(=O)c2ccc(C)cc2)cc1	.	.	.	.	1
O=S(=O)(c1ccc(Cl)cc1)N1CCC(c2nc3ccccc3[nH]2)CC1	0	18	76*	26	44
Cc1cc(/C=N/n2cnnc2)c(C)n1-c1ccc(Cl)cc1	39	-13	16	-1	7
C=CCOc1ccc(/C=N\NC(N)=S)cc1	64*	0	-59	-12	-1
CN1CCN(C(=O)CCc2ccc(S(=O)(=O)NC3CCCCC3)cc2)CC1	59*	9	17	3	-1
CN(C)CCNc1ncnc2oc(-c3ccccc3)c(-c3ccccc3)c12	45	1	1	5	46
COc1cc(C(=O)c2cocc2C(=O)c2ccc3c(c2)OCO3)cc(OC)c1OC	-46	50	67*	0	.
Cc1cc2c(cc1C)NC(c1c(C)n(C)n(-c3ccccc3)c1=O)C1=C(CC(C)(C)CC1=O)N2 (configuration not stated)	55*	.	-41	13	10
SMILES	T cruzi repl	CSC inhib	aSyn 5UTR inh	SKKanGAS inh	Mdm2 MdmX PPI
CC1(C)CC2CC(C)(CN2C(=O)c2cc(-c3ccc(O)cc3)on2)C1 (configuration not stated)	17	87*	4	34	18
NNc1nc(-c2ccccc2)c2cc(Br)ccc2n1	4	23	22	65*	11
CC(C)c1ccc(S(=O)(=O)/N=C2\C=C(NS(=O)(=O)c3ccccc3)C(=O)c3ccccc32)cc1	-8	-9	8	1	.
O=C(CCc1nc(-c2ccccc2Cl)no1)Nc1cccnc1	2	-5	-13	-1	-10
COc1ccc(N2CCN(S(=O)(=O)CCNC(=O)C3CC3)CC2)cc1	2	7	3	-2	5
O=C(CCc1ccc(Oc2cc([N+](=O)[O-])cc([N+](=O)[O-])c2)cc1)N1CCCCCC1	68*	96*	-15	14	-6
Cc1c(Cl)cccc1NC(=O)c1nc(C)n(-c2cc(OC(C)C)c(Cl)cc2Cl)n1	56*	21	7	23	6
O=C1NC(=O)/C(=C\c2ccccc2OCc2ccccc2)S1	23	.	20	?	38
CC(C)(C)n1nnnc1C(c1cccs1)N1CCCC2(CCCCC2)C1 (configuration not stated)	63*	28	35	18	38
O=C1c2cc(Br)ccc2N(Cc2ccc(Br)cc2)S(=O)(=O)C1c1cc(Cl)c(Cl)cc1[N+](=O)[O-] (configuration not stated)	.	108*	.	.	31
Cc1c(C#N)c(N=CN(C)C)c(C(=O)c2ccc(Br)cc2)n1-c1ccc(Cl)cc1	57*	-7	23	-15	14
C/C(Cl)=C/Cc1c(C)[nH]c2c(ccc3ccccc32)c1=O	24	-20	-22	19	21
Cc1ccc(SCC(=O)NN2C(=O)c3ccccc3C2=O)cc1	-12	-16	14	4	16
CN(C(=O)CSc1nc2ccccc2c(=O)n1-c1ccc(F)cc1F)C1CCS(=O)(=O)C1 (configuration not stated)	.	4	.	.	15
CCN1C(=O)N/C(=C/c2cc(C)n(Cc3ccccc3)c2C)C1=O	10	6	-63	14	-37
COc1ccc(/C=C/C(O)=C2/C(=O)NC3(C)CC2c2ccccc2O3)c(OC)c1OC (configuration not stated)	36	26	-21	1	11
CCc1ccc(CNC(=O)Cc2ccc(NC(=O)C3=C(C)OCCS3)cc2)cc1	-1	61	66*	-1	45
O=[N+]([O-])c1nn(-c2ccc3c(c2)OCCO3)n(O)c1=NC1CCCCCC1	59*	.	-91	7	-19
Cc1onc(-c2ccccc2)c1C(=O)NNC(=S)NC(=O)c1ccc(Br)cc1	5	28	1	125*	.
Cc1[nH]nc(SCC(=O)N(C)c2ccccc2)c1[N+](=O)[O-]	2	-11	2	5	-35
Cc1cccc(-n2c(=O)c3ccccc3n3c(=S)[nH]nc23)c1C	-11	-9	19	8	32
CC(=O)Nc1ccc(NC(=O)Cc2sc(-c3cccnc3)nc2-c2ccc(C)cc2)cc1	70*	-5	-26	2	30
Cc1cccc(OC(C)C(=O)Nc2nccs2)c1 (configuration not stated)	-4	6	-13	4	-28
CC(/C=C1\SC(=S)N(NS(=O)(=O)c2ccc(C)cc2)C1=O)=C\c1ccccc1	-6	29	-5	78*	11
Cc1cccc(-c2nc(C#N)c(N3CCCCC3)o2)c1	9	-2	-187	-8	-69
Cc1nc(-c2ccc(C(=O)Nc3ccccc3F)cc2)cs1	-11	38	92*	22	-90
Clc1ccc(-c2csc(N/N=C\c3cccnc3)n2)cc1	55*	-13	-77	9	-17
Cc1cc(NC(=O)c2cccc(S(=O)(=O)N3CCOCC3)c2)c2ccccc2n1	-13	.	9	-7	-19
